Assay outcomes (PubChem BioAssay)
The sample as a whole holds a higher share of hits than the screen did.
T cruzi inh: inhibitors of intracellular T. cruzi growth, primary screen, luminescence, NIH3T3 host cells. T. cruzi beta-gal in NIH3T3, 90 h. inhibition, % (no concentration beside the values). 300,000 compounds, 1.4% hits;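 active means mean inhibition across valid replicates above about 55%, limit read from the data; inconclusive means mean below that limit but half or more replicates reach it; inactive means mean below it, under half of replicates reach it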;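 further: signal also drops with host cell toxicity which is not excluded here; 0% = plate median of DMSO wells and 100% = zero luminescence signal; higher percent means less beta-gal luminescence so fewer parasites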
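compound dosing = single 50 nL compound addition per well in DMSO | material = NIH/3T3 host cells with β-galactosidase reporter T. cruzi | input = 5,000 host fibroblasts per well | timing = ≥90 h infection period, 3 h prior cell attachment | read-out basis = percent inhibition of parasite-derived β-gal signal | detection = GalScreen β-gal luminescence, detergent lysis, 60 min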
PolyA inh: polyadenylation inhibitors in yeast reporter cells, primary screen, luminescence, S. cerevisiae; activity score, % at 12 µM; S. cerevisiae SKY197-pL101 polyadenylation reporter, beta-gal luminescence; efflux-impaired pdr1/pdr3 knockout yeast; score 100 = 6 SD above DMSO; 300,000 compounds, 0.02% hits;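 active means lowest replicate activity score at least 50, where 100 means six control SD above control mean; inconclusive means lowest score under 50 but half or more replicates reach 50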;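 further: yeast exposed to compound for 9 h at 30 °C; higher score means more reporter readthrough which indicates perturbed polyadenylation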
L major viab: Leishmania major promastigote growth inhibition, primary screen; Leishmania major promastigotes, resazurin fluorescence viability; inhibition, % at 10 µM; 200,000 compounds, 9% hits; AID 1063, 2008; in the data active means inhibition above about 50%;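 further: promastigotes grown with compound for 44 hours at 28 °C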
NALP3 yeast inh: NALP3 inflammasome inhibitors in reconstituted yeast, primary screen, luminescence, uHTS. 330,000 compounds, 0.39% hits. Yeast reconstituted NLRP3/ASC/caspase-1, beta-gal luminescence, 24 h. inhibition, % at 10 µM;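 active means inhibition of 50% or more; inactive means inhibition below 50%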;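 further: plate controls were induced DMSO wells for no effect and uninduced yeast grown without galactose for full effect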
Calb FLC: C. albicans growth inhibition with fluconazole, primary screen, CaCi-2 strain, Alamar Blue fluorescence. C. albicans CaCi-2 + fluconazole, 48 h. growth inhibition, % (no concentration beside the values). 300,000 compounds, 0.57% hits;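 active means growth inhibition above about 58% in most replicates, limit read from the data, passing the limit was not always enough; inconclusive means exactly half the replicates above a set limit; inactive means most replicates below a set limit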;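 further: all wells also contain fluconazole at 8 µg/ml as a sub-toxic cotreatment; 0% = median of DMSO wells and 100% = median of geldanamycin control wells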
NALP1 yeast inh: NALP1 inflammasome inhibitors in reconstituted yeast, colorimetric, S. cerevisiae, triplicate retest; S. cerevisiae NALP1/ASC/caspase-1 growth, X-gal OD620, 72 h; AID 2071, 2009; 280,000 compounds, 0.61% hits; inhibition, % at 10 µM; in the data active means inhibition mostly above about 24%, no sharp cut-off; inactive means mostly below about 32%
An asterisk follows results filed as active; ? = inconclusive; . = no result given.

SMILES	T cruzi inh	PolyA inh	L major viab	NALP3 yeast inh	Calb FLC	NALP1 yeast inh
CCc1ccc(NC(=S)N2CCCC(C(F)(F)F)C2)cc1 (configuration not stated)	0	-8	96*	24	-3	8
CC(NCCC(c1ccccc1)c1ccccc1)c1ccccc1 (configuration not stated)	15	3	81*	33	.	54*
O=C(Nc1nc2ccccc2[nH]1)c1ccccc1F	-14	-14	34	26	24	12
CC(=O)Nc1cccc(C(=O)/C=C/c2ccc(F)cc2)c1	-30	-15	100*	25	?	28
CCCCOc1ccc(Cc2n[nH]c(=S)n2N)cc1	11	-18	34	27	-38	-14
CCC1CCCN1Cn1cnc2c([nH]c3ccc(OC)cc32)c1=O (configuration not stated)	45	1	66*	16	12	.
COc1ccc(OC)c(C(=O)Cn2c3[n+](c4ccc(C(F)(F)F)cc42)CCCCC3)c1	36	0	99*	1	3	9
Cc1cccc(N2NC(=O)/C(=C/c3ccc(-c4ccc(Cl)c(C(=O)O)c4)o3)C2=O)c1	-14	-15	-10	.	103*	0
COC(=O)Cn1cnc2scc(-c3ccc(C)cc3)c2c1=O	0	-5	.	14	10	18
O=C(Nc1nc2ccccc2n1Cc1ccccc1)c1ccc(COc2ccccc2[N+](=O)[O-])o1	68*	1	-3	15	-25	-3
CCCCn1c(NC(=O)C2CCCCC2)nc2ccccc21	27	1	71*	14	3	-6
CCCCN(C)CCNC(=O)c1cn(C)c(=O)c2c1c1ccccc1n2C	4	-18	.	8	0	42*
CCOC(=O)Nc1ccc2c(c1)N(C(=O)CCN(C)C)c1ccccc1S2	85*	-6	11	35	17	20
O=C(Cn1cnc2ccccc2c1=O)N/N=C/c1ccc(Br)cc1	-7	6	.	14	-10	3
CCC(C)NS(=O)(=O)c1ccc(OCC(=O)Nc2ccc3c(c2)OCO3)cc1 (configuration not stated)	1	15	-3	-18	4	41*
Cc1c2cnn(-c3ccccc3)c(=O)c2c(C)n1CCCC(=O)N1CCN(c2ncccn2)CC1	.	.	-7	.	.	1
CCOc1ccccc1N1CCN(C(=O)/C=C/c2cccc([N+](=O)[O-])c2)CC1	-14	7	6	-1	-2	24
C/C(=N\NC(=O)COc1ccc(C)cc1[N+](=O)[O-])c1cccs1	1	98*	-2	21	-4	-5
O=S(=O)(Nc1ccc2c(c1)nc1n2CCN(Cc2ccccc2)C1)c1ccc(Cl)cc1	16	-3	97*	-3	31	5
CCn1c(=N)c(S(=O)(=O)c2ccc(C)cc2)cc2c(=O)n3ccccc3nc21	18	0	-2	17	18	-29
COc1ccc(N2C(=O)c3ccccc3NC2c2cccnc2)cc1 (configuration not stated)	41	17	59*	13	-19	7
Cc1ccc(C)c(Cn2c(O)c(N=NC(=S)Nc3ccccc3F)c3ccccc32)c1	67*	-1	96*	12	-2	7
O=C(O)c1ccc(-c2noc(-c3ccc(F)cc3)n2)cc1	-24	-12	.	5	15	.
O=C(Nc1ccccc1)c1ccc(-c2ccc([N+](=O)[O-])cc2)o1	1	-19	.	25	-16	14
Cc1ccc(CCNS(=O)(=O)c2cc3c(cc2C)NC(=O)CO3)cc1	-1	2	.	15	-3	8
CN(C)CCN1C(=O)C(=O)/C(=C(/O)c2ccc(OCc3ccccc3)cc2)C1c1ccncc1 (configuration not stated)	-15	-1	-4	.	0	35*
